Data on 8 compounds can be found in ChEMBL document CHEMBL1759843, “Cytotoxic and antioxidant activities of diterpenes and sterols from the Vietnamese soft coral Lobophytum compactum” (Bioorg Med Chem Lett, 2011).

For one assay, the system named is A549. Description: Cytotoxicity against human A549 cells after 72 hrs. In kind it is functional, cell-based. The conditions noted are these: A549, 72 h. In a few lines: (§1)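 Human A549 (lung) and HL-60 (leukemia) cancer cells were exposed to compounds up to a maximum of 100 µM, and cell growth was measured. IC50 is the concentration that inhibits 50% of cell growth, reported as mean ± SD of experiments run in triplicate. Mitoxantrone served as the reference compound.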

The subject of the next assay is HL-60. Description: Cytotoxicity against human HL60 cells after 72 hrs. In kind it is functional, cell-based. As to conditions: HL-60, 72 h. In a few lines:
as §1

A short description of assay [1]: Antioxidant activity assessed as trolox equivalents of peroxyl radical scavenging activity at 1 uM by ORAC assay. Type of assay: functional.
Assay [2] in a line: Antioxidant activity assessed as reduction of Copper(I) at 1 uM. Type of assay: functional.
Assay [3] is described as follows: Antioxidant activity assessed as reduction of Copper(I) at 5 uM. In kind it is functional.
The nature of assay [4]: Antioxidant activity assessed as Cu2+ chelating activity at 1 uM. Type of assay: functional.
The nature of assay [5]: Antioxidant activity assessed as Cu2+ chelating activity at 5 uM. In kind it is functional.
A short description of assay [6]: Antioxidant activity assessed as trolox equivalents of peroxyl radical scavenging activity at 5 uM by ORAC assay. In kind it is functional.

Activity calls are given as the source filed them. No cut-off for these calls is given here. Where only a bound is given, the exact number is not on record here.

Usually IC50 stands for the concentration at which inhibition is half-maximal. Read a high IC50 as weaker potency. In the case of `O=C1c2c(O)ccc(O)c2C(=O)c2c(NCCNCCO)ccc(NCCNCCO)c21` [MITOXANTRONE], the IC50 stood at 7.83 µM in the assay with A549 and 8.1 µM in the assay on HL-60.
With `CC(=O)OC(C)(C)[C@@H](C)CC[C@@H](C)[C@H]1CC[C@H]2[C@@H]3C[C@@H](O)[C@@]4(O)C[C@@H](O)CC[C@]4(C)[C@H]3CC[C@]12C`, the values for the IC50 in the assay with A549 and in the assay on HL-60 were 36.5 µM and 42.8 µM, respectively. For the same compound, the outcome in assay [1], in assay [2], in assay [3], in assay [4] and in assay [5] was inactive.
`C=C[C@@]1(C)CC[C@H](C2=CC[C@H](C(C)(C)O)OC2)C[C@@H]1C(=C)C` [LOBATRIENE]: the results for the IC50 with A549 and in the assay on HL-60 were 31.1 µM and 33.8 µM, respectively. Besides, the result in assay [1], in assay [2], in assay [3], in assay [4] and in assay [5] was inactive.
Take `C=C1CC/C=C(\C)CC[C@H](C2=CC[C@H](C(C)(C)O)OC2)C[C@H]1O` [LOBOCOMPACTOL A]: the results for the IC50 with A549 and with HL-60 were over 100 µM and 48.2 µM, respectively. Also, the Activity in assay [6] is 1.4 µM. Also, the result in assay [2], in assay [3], in assay [4] and in assay [5] was inactive.
As for `C=C(CC[C@@H](C)[C@H]1CC[C@@H]([C@@H]2CC=C3C[C@@H](O)CC[C@]3(C)C2=O)[C@]1(C)CCO)C(C)C`, the IC50 amounted to 4.97 µM in the assay with A549 and 17.8 µM in the assay on HL-60. Moreover, the result in assay [1], in assay [2], in assay [3], in assay [4] and in assay [5] was inactive.
For the compound `C=C[C@@]1(C)CC[C@H](C2=CC[C@H](C(C)(C)O)OC2=O)C[C@@H]1C(=C)C` [LOBATRIENOLIDE], the IC50 in the assay on A549 turned out to be 23 µM; in the assay with HL-60, 24.8 µM. Further, the result in assay [1], in assay [2], in assay [3], in assay [4] and in assay [5] was inactive.
In the case of `C=C1CC/C=C(\C)CC[C@@H](C2=CC[C@H](C(C)(C)O)OC2)C[C@H]1O` [LOBOCOMPACTOL B], the IC50 is over 100 µM in the assay with A549 and 37.5 µM with HL-60. Also, the Activity in assay [6] came to 1.3 µM. Moreover, the outcome in assay [2], in assay [3], in assay [4] and in assay [5] was inactive.
In the case of `C[C@H](CC[C@H](C)C(C)(C)O)[C@H]1CC[C@H]2[C@@H]3C[C@@H](O)[C@@]4(O)C[C@@H](O)CC[C@]4(C)[C@H]3CC[C@]12C`, the IC50 in the assay on A549 was over 100 µM; in the assay with HL-60 it was 59.1 µM. Also, the result in assay [1], in assay [2], in assay [3], in assay [4] and in assay [5] was inactive.
